The structures appear in SMILES notation. Activity calls are given as the source filed them. No cut-off for these calls is given here. Bounds are passed on as bounds.

The subject of assay [1] is DLD-1. Put plainly: Inhibition of 20S proteasome in human DLD1 cells transfected with 4Ub-Luc gene assessed as bioluminescence induction factor at 0.5 uM after 8 hrs by luciferase reporter gene assay relative to epoxomicin. Type of assay: cell-based. The essentials: (§1)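 Stably transfected DLD-1 cells expressing 4Ub-Luc reporter, cultured in MEM with 5% heat-inactivated serum. Seeded at 10⁴ cells/well and treated with compound or solvent for 8 h. Luciferase activity in lysates read by luminometer. Induction factor = signal of treated over untreated cells, normalised to epoxomicin at 10^-7 M run in parallel (set to 100). IF ≥10 counted active.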
In general terms: Reporter assays use an easily measured gene product as a stand-in for the process of interest.

For assay [2], the system named is DLD-1. Put plainly: Inhibition of 20S proteasome in human DLD1 cells transfected with 4Ub-Luc gene assessed as bioluminescence induction factor at 5 uM after 8 hrs by luciferase reporter gene assay relative to epoxomicin. The class given is cell-based. The essentials: as §1
Assay [3] deals with DLD-1. Briefly: Inhibition of 20S proteasome activity in human DLD1 cells transfected with 4Ub-Luc gene assessed as bioluminescence induction factor at 10 uM after 8 hrs by luciferase reporter gene assay relative to epoxomicin. Type of assay: cell-based. In a few lines:
as §1

Assay [4] in a line: Inhibition of chymotrypsin-like activity of 20S proteasome in human DLD1 cells transfected with 4Ub-Luc gene using Succinyl-Leu-Leu-Val-Tyr-AMC as substrate after 6 hrs by spectrofluorometric analysis. To be noted: dld-1. The class given is cell-based. In a few lines:
(§2)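 DLD-1 4Ub-Luc cells seeded at 10⁴ cells/well, exposed to compound or solvent for 6 h, then 30 min in reaction buffer (30 mM Tris–HCl pH 7.5, 1 mM ATP). Chymotrypsin-like and PGPH activities read with specific fluorogenic substrates.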

For assay [5], the system named is DLD-1. Put plainly: Inhibition of 20S proteasome in human DLD1 cells transfected with 4Ub-Luc gene assessed as bioluminescence induction factor at 1 uM after 8 hrs by luciferase reporter gene assay relative to epoxomicin. Type of assay: cell-based. In a few lines: as §1
Assay [6] in a line: Inhibition of peptide-glutamyl-peptide-hydrolyzing activity of 20S proteasome in human DLD1 cells transfected with 4Ub-Luc gene using Z-Leu-Leu-Glu-AMC as substrate after 6 hrs by spectrofluorometric analysis. To be noted: dld-1. Type of assay: cell-based. In a few lines: as §2
Assay [7] in a line: Cytotoxicity against human WM266.4 cells after 72 hrs by ATPlite assay. Type of assay: functional, cell-based. Particulars: WM 266-4, 72 h. The essentials:
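WM-266-4 metastatic melanoma cells grown in DMEM with 10% fetal calf serum, 2 mM L-glutamine, fungizone and penicillin–streptomycin at 37 °C, 5% CO2. Seeded at 3 × 10⁴ cells/ml, left 24 h, then exposed to increasing compound concentrations for 72 h. Viability read as ATP level (ATPlite). IC50 from nonlinear sigmoidal fit with variable Hill slope; mean of two independent experiments.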
A general note: Cellular ATP, detected with luciferase, serves as a proxy for viable cell number.

The subject of assay [8] is DLD-1. Briefly: Inhibition of 20S proteasome in human DLD1 cells transfected with 4Ub-Luc gene assessed as bioluminescence induction factor at 0.1 uM after 8 hrs by luciferase reporter gene assay relative to epoxomicin. Type of assay: cell-based. In a few lines: as §1
Assay [9] relates to DLD-1. Put plainly: Inhibition of chymotrypsin-like activity of 20S proteasome in human DLD1 cells transfected with 4Ub-Luc gene using Succinyl-Leu-Leu-Val-Tyr-AMC as substrate at 20 uM after 6 hrs by spectrofluorometric analysis. The class given is cell-based. In a few lines: (§3)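 Stably transfected DLD-1 4Ub-Luc cells seeded at 10⁴ cells/well, exposed to compound or solvent for 6 h, then incubated a further 30 min in reaction buffer (30 mM Tris–HCl pH 7.5, 1 mM ATP) with an activity-specific fluorogenic substrate; cellular proteasome activity read by fluorescence. Cells grown in MEM with 5% heat-inactivated serum.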

The test system of assay [10] is DLD-1. Put plainly: Inhibition of peptide-glutamyl-peptide-hydrolyzing activity of 20S proteasome in human DLD1 cells transfected with 4Ub-Luc gene using Z-Leu-Leu-Glu-AMC as substrate at 40 uM after 6 hrs by spectrofluorometric analysis. Type of assay: cell-based. The essentials:
as §3

As usually defined, the IC50 is the concentration needed to halve the response being measured. A low value points to greater potency. On to `C=C(C(=O)[C@H](OC(C)=O)[C@@H](C)[C@H]1[C@@H](OC(C)=O)C[C@@]2(C)[C@@H]3CC[C@H]4[C@H](C)C(=O)C=C[C@@]45C[C@@]35CC[C@]12C)[C@@H](C)CO` [NEOBOUTOMELLERONE], for which the fold change (FC) was found to be 2.1 in assay [1], 37 in [2], 4.4 in [3] and 48 in assay [5]. Besides, the results for the IC50 in assay [4], in assay [6] and in assay [7] were 16 µM, 23 µM and 2.8 µM, respectively.

As for `C=C(C(=O)[C@H](OC(C)=O)[C@@H](C)[C@H]1[C@@H](OC(C)=O)C[C@@]2(C)[C@@H]3CC[C@H]4[C@H](C)C(=O)C=C[C@@]45C[C@@]35CC[C@]12C)[C@@H](C)COC(=O)N1CCN(C)CC1`, the fold change (FC) in [1] was 8; in assay [2] it was 4.2; in [3] it was 1; in assay [5] it was 68. The 50% inhibitory concentration (IC50) in assay [4] came to 13 µM; in [6] it was 16 µM; in [7], 0.5 µM.

Take `C=C(C(=O)[C@H](OC(=O)CNC(=O)OC(C)(C)C)[C@@H](C)[C@H]1[C@@H](OC(C)=O)C[C@@]2(C)[C@@H]3CC[C@H]4[C@H](C)C(=O)C=C[C@@]45C[C@@]35CC[C@]12C)[C@@H](C)COC(C)=O`: the fold change (FC) is 76 in assay [1], 3.4 in assay [2], 1.6 in assay [3] and 69 in assay [5]. Also, the IC50 amounted to 17 µM in [4], 23 µM in assay [6] and 1 µM in assay [7].

For the molecule `C=C(C(=O)[C@H](O)[C@@H](C)[C@H]1[C@@H](OC(C)=O)C[C@@]2(C)[C@@H]3CC[C@H]4[C@H](C)C(=O)C=C[C@@]45C[C@@]35CC[C@]12C)[C@@H](C)CO`, the fold change (FC) in assay [1] was determined as 1.4; in assay [2] it was 28; in assay [3] it was 2.9; in assay [5] it was 45. For the same molecule, the IC50 amounted to 42 µM in assay [4], 51 µM in assay [6] and 1.6 µM in assay [7].

With `C=C(C(=O)[C@H](OC(C)=O)[C@@H](C)[C@H]1[C@@H](OC(C)=O)C[C@@]2(C)[C@@H]3CC[C@H]4[C@H](C)C(=O)C=C[C@@]45C[C@@]35CC[C@]12C)[C@@H](C)COC(=O)Nc1ccc(N(C)C)cc1`, the fold change (FC) in [1] was found to be 19; in [2], 63; in assay [3] it was 60; in assay [5] it was 51. In addition, the results for the IC50 in assay [4], in [6] and in [7] were greater than 1000 µM, greater than 1000 µM and 0.96 µM, respectively.

As for `CC[C@H](C)[C@H](NC(=O)[C@H]([C@@H](C)CC)N(C)C(C)=O)C(=O)N[C@H](C(=O)N[C@@H](CC(C)C)C(=O)[C@@]1(C)CO1)[C@@H](C)O` [EPOXOMYCIN], the IC50 in assay [4] turned out to be 0.006 µM; in assay [6], 0.06 µM; in assay [7], 0.0048 µM. Besides, the fold change (FC) stood at 112 in [5] and 100 in assay [8].

For the molecule `C=C(C(=O)[C@H](OC(=O)CCl)[C@@H](C)[C@H]1[C@@H](OC(C)=O)C[C@@]2(C)[C@@H]3CC[C@H]4[C@H](C)C(=O)C=C[C@@]45C[C@@]35CC[C@]12C)[C@@H](C)COC(C)=O`, the fold change (FC) came out at 23 in assay [1], 21 in assay [2], 5 in assay [3] and 64 in [5]. For the same molecule, the IC50 amounted to 50 µM in assay [4], 100 µM in [6] and 0.66 µM in assay [7].

For `C=C(C(=O)[C@H](O)[C@@H](C)[C@H]1[C@@H](OC(C)=O)C[C@@]2(C)[C@@H]3CC[C@H]4[C@H](C)C(=O)C=C[C@@]45C[C@@]35CC[C@]12C)[C@@H](C)COC(=O)Nc1ccc(N(C)C)cc1`, the fold change (FC) in [1] came to 11; in [2], 47; in assay [3] it was 34; in [5], 51. Further, the figures for the half-maximal inhibitory concentration (IC50) in assay [4], in assay [6] and in assay [7] were greater than 1000 µM, greater than 1000 µM and 0.82 µM, respectively.

For `C=C(C(=O)[C@H](O)[C@@H](C)[C@H]1[C@@H](OC(C)=O)C[C@@]2(C)[C@@H]3CC[C@H]4[C@H](C)C(=O)C=C[C@@]45C[C@@]35CC[C@]12C)[C@@H](C)COC(C)=O`, the fold change (FC) in assay [1] is 1.7; in [2], 29; in assay [3] it was 6; in assay [5] it was 26. For the same molecule, the values for the half-maximal inhibitory concentration (IC50) in assay [4], in [6] and in assay [7] were 31 µM, 45 µM and 0.99 µM, respectively.

For the molecule `C[C@]12C(=O)C=CCC1=CC[C@@H]1[C@@H]2CC[C@]2(O)C(=O)O[C@@]3(C)[C@H]4C[C@]5(C)[C@@H](CO[C@@]16O[C@@]32[C@H]5C6=O)C(=O)O4`, the fold change (FC) in assay [2] turned out to be 19. The inhibition result in [9] and in [10] was “Active” in each case.

On to `C=C(C(=O)[C@H](OC(C)=O)[C@@H](C)[C@H]1[C@@H](OC(C)=O)C[C@@]2(C)[C@@H]3CC[C@H]4[C@H](C)C(=O)C=C[C@@]45C[C@@]35CC[C@]12C)[C@@H](C)COC(=O)CN(C)C`, for which the fold change (FC) was determined as 66 in assay [1], 11 in assay [2], 2.7 in [3] and 50 in assay [5]. The half-maximal inhibitory concentration (IC50) in assay [4] is 31 µM; in assay [6], 52 µM; in [7], 0.61 µM.

For the molecule `CC(=O)N[C@@H](CSC(=O)[C@]1([C@@H](O)C(C)C)NC(=O)[C@H](C)[C@@H]1O)C(=O)O` [LACTACYSTIN], the fold change (FC) in assay [2] amounted to 106; in assay [3] it was 93; in assay [5], 72; in [8], 6.2. The half-maximal inhibitory concentration (IC50) was 0.07 µM in assay [4] and 0.3 µM in assay [6].

`CC(C)C[C@H](NC(=O)[C@H](Cc1ccccc1)NC(=O)c1cnccn1)B(O)O` [BORTEZOMIB]: the IC50 in [4] was 0.0002 µM; in assay [6], 0.0009 µM; in [7], 0.035 µM. The fold change (FC) in assay [5] is 117; in assay [8] it was 133.

On to `C=C(C(=O)[C@H](OC(C)=O)[C@@H](C)[C@H]1[C@@H](OC(C)=O)C[C@@]2(C)[C@@H]3CC[C@H]4[C@H](C)C(=O)C=C[C@@]45C[C@@]35CC[C@]12C)[C@@H](C)COC(=O)Nc1ccccc1`, for which the fold change (FC) in assay [1] was 6.4; in assay [2], 60; in assay [5], 42. Further, the IC50 was greater than 1000 µM in [4], greater than 1000 µM in [6] and 0.19 µM in assay [7].
